A selection: hits, their analogues and other compounds. The true share with any hit is near 4%.
OX1R antag-1 = human HCRTR1 antagonism; O43613; CHO/OX1R cells, Fluo-8 calcium fluorescence, orexin A; inhibition, % at 5 µM; 330,000 compounds, 0.43% hits;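 active = inhibition above its plate's threshold, mean inhibition of all tested compounds on the plate plus 3 SD, cut at about 37% in these data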;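 note: 0% = orexin A challenge wells and 100% = SB-334867-A antagonist wells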
Target sequence (O43613 whole entry, looked up): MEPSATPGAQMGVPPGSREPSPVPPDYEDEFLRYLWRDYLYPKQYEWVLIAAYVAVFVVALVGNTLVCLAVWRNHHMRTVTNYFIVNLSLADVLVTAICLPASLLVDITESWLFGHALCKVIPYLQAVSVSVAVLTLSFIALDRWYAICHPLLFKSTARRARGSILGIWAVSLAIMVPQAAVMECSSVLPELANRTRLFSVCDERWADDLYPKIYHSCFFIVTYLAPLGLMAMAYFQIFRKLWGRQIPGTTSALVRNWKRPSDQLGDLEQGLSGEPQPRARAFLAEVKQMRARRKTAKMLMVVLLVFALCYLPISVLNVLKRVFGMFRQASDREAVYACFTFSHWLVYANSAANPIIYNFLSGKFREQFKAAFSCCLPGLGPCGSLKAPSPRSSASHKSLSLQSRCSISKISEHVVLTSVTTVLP
OX1R antag-2 = OX1R (human) antagonism | O43613 | OX1R-expressing cells, FRET antagonist read-out | inhibition, % at 6.6 µM | 330,000 compounds, 1.8% hits | AID 485270; in the data active = inhibition mostly above about 38%, no sharp cut-off; inactive = mostly below about 40%;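 note: 0% = agonist challenge alone and 100% = reference antagonist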
TAAR1 antagonist = antagonists of human TAAR1; Q96RJ0; CHO RD-HGA16 TAAR1, Fluo-8 calcium fluorescence, antagonist; inhibition, % at 3 µM; 360,000 compounds, 1.5% hits; AID 624466;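 active = inhibition above a per-plate cutoff, the mean inhibition of test compounds on that plate plus 3 SD, cut at about 49% in these data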;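 note: 0% = DMSO plus EC80 beta-PEA response and 100% = DMSO alone without agonist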
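Test system: hTAAR1-expressing CHO RD-HGA16 cells, Gα16-coupled; Probe or stimulus: EC80 β-phenethylamine stimulus; Compound dosing: single nominal final test compound concentration of 3 µM; Timing: 140 s kinetic read after compound, 140 s after agonist; Signal: Fluo-8 calcium-sensitive fluorescence; Measure: % inhibition of agonist calcium response; Controls: DMSO and EC80 PEA controls.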
CHO parental Ca = signal in parental CHO cells, OX1R antagonist counter-screen | parental CHO-K1, ATP-induced calcium, Fluo-8 fluorescence | inhibition, % at 5.6 µM | 330,000 compounds, 0.63% hits;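 active = inhibition above that plate's mean sample inhibition plus 3 SD, cut at about 26% in these data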;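 note: 0% = ATP-challenged DMSO wells and 100% = DMSO wells without ATP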
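Assay system – parental CHO cells · Reagent – ATP stimulus · Detection – intracellular calcium via Fluo-8 no-wash fluorescent dye · Evaluation – percent inhibition of ATP-evoked calcium rise, normalized to controls · Controls – ATP wells versus no-ATP DMSO wells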
TAAR1 agonist = human TAAR1 agonism | Q96RJ0 | CHO RD-HGA16 TAAR1, Fluo-8 calcium fluorescence; vehicle wells 0%, saturating PEA agonist 100% | activation, % at 3 µM | 360,000 compounds, 0.99% hits | AID 624467;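 active = activation above the mean activation of all test compounds in the run plus 3 SD, cut at about 38% in these data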
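test system = CHO RD-HGA16 cells carrying human TAAR1 plus Gα16 | schedule = 17-24 h seeding, 75 min 37 °C dye, 30 min RT | compound dosing = 3 µM single concentration | control set = DMSO and PEA EC100 | replicates = n 1 | signal = Fluo-8 fluorescence, 5 s baseline then 140 s kinetic read | measure = percent activation vs PEA EC100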
* = called active by the depositor.

Screening O=C(COc1ncnc2cc([N+](=O)[O-])ccc12)NCCc1ccc(Cl)cc1 returned OX1R antag-1 -18.4, OX1R antag-2 17.6, TAAR1 antagonist -6.2, CHO parental Ca -21.2 and TAAR1 agonist 0.7.
For CCCc1cc(=O)[nH]c(SCC(=O)Nc2cc(S(=O)(=O)N3CCCCC3)ccc2Cl)n1 the results were TAAR1 antagonist 12.8 and TAAR1 agonist 0.3.
`S=c1[nH]nc(-c2cc(-c3ccccc3)n[nH]2)n1/N=C/c1cccc(Cl)c1` gave OX1R antag-1 -8.2, OX1R antag-2 1.6, TAAR1 antagonist -16.3, CHO parental Ca -4.9 and TAAR1 agonist -1.1.
`CCN(CC)S(=O)(=O)c1ccc(N2CCOCC2)c(NC(=O)c2cc([N+](=O)[O-])ccc2Cl)c1` gave OX1R antag-1 -12.8, OX1R antag-2 14.7, TAAR1 antagonist 16.6, CHO parental Ca -9.3 and TAAR1 agonist 0.9.
CCOc1ccc(NC(=O)COC(=O)c2ccc3c(c2)C(=O)N(CCc2ccccc2)C3=O)cc1 was read as OX1R antag-1 -12.2, OX1R antag-2 5.6, TAAR1 antagonist 18.1, CHO parental Ca -14.3 and TAAR1 agonist 38.2*.
`COC(=O)[C@]12CCCCC=C1N(Cc1ccccc1)C(=O)[C@H](CC(=O)N1CCCCC1)C2` gave TAAR1 antagonist 41.2 and TAAR1 agonist 15.6.
Screening OCCCNC(=S)Nc1ccc2nc(-c3ccccn3)c(-c3ccccn3)nc2c1 returned OX1R antag-1 -12.8, OX1R antag-2 75.0*, TAAR1 antagonist -4.0, CHO parental Ca -11.0 and TAAR1 agonist 3.0.
CCOc1ccc2nc3cc(NCc4ccc(OC)cc4)ccc3c(N)c2c1 was read as OX1R antag-1 10.0, OX1R antag-2 44.2* and CHO parental Ca 2.1.
COC(=O)[C@]12CCCCC=C1N(Cc1ccccc1)C(=O)[C@H](CC(=O)N1CCCC1)C2 was read as TAAR1 antagonist 55.7* and TAAR1 agonist 12.8.
`Cn1nnnc1SCCOc1ccc(C#N)cc1` gave OX1R antag-1 -4.4, OX1R antag-2 7.7, TAAR1 antagonist 0.3, CHO parental Ca -3.7 and TAAR1 agonist 3.0.
For Oc1ccc(/C=N/Nc2ccnc3cc(Cl)ccc23)c(O)c1 the results were OX1R antag-1 -8.9, OX1R antag-2 12.2, TAAR1 antagonist -24.0, CHO parental Ca -1.8 and TAAR1 agonist 44.2*.
`O=[N+]([O-])c1cc(C(F)(F)F)ccc1NCC1CCCO1` (stereo not drawn) gave OX1R antag-1 -4.2, OX1R antag-2 5.2, TAAR1 antagonist -6.3, CHO parental Ca -7.4 and TAAR1 agonist -0.1.
`C=CCN(c1ccccc1)S(=O)(=O)c1ccc(Cl)c(C(=O)OCC(=O)c2[nH]c(C)c(C(C)=O)c2C)c1` gave OX1R antag-1 9.2, OX1R antag-2 33.4, TAAR1 antagonist 49.6*, CHO parental Ca -10.3 and TAAR1 agonist 5.2.
`COCCCNC(=O)/C(C#N)=C/c1c(N2CCN(c3ccccc3)CC2)nc2ccccn2c1=O` gave OX1R antag-1 -29.7, OX1R antag-2 26.9, TAAR1 antagonist 22.6, CHO parental Ca -14.5 and TAAR1 agonist 10.2.
Screening CCNc1ccc(C(=O)Nc2ccc3nc(C)sc3c2)cc1[N+](=O)[O-] returned OX1R antag-1 -25.1, OX1R antag-2 60.5*, TAAR1 antagonist 14.4, CHO parental Ca -28.8 and TAAR1 agonist 0.2.
For COc1ccc(-c2cc3c(=O)n(CC(=O)NCCCN4CCC(Cc5ccccc5)CC4)ncn3n2)cc1 the results were OX1R antag-1 14.9, OX1R antag-2 17.9, TAAR1 antagonist -1.3, CHO parental Ca 39.6* and TAAR1 agonist 4.2.
CC(=O)c1cccc(NC(=O)c2ccc(C)c(S(=O)(=O)N3CCOCC3)c2)c1 was read as OX1R antag-1 -11.7, OX1R antag-2 26.9, TAAR1 antagonist 7.6, CHO parental Ca -14.9 and TAAR1 agonist 3.3.
For NS(=O)(=O)c1ccc(CCNC(=O)COC(=O)CCc2ccccc2)cc1 the results were OX1R antag-1 -17.2, OX1R antag-2 7.8, TAAR1 antagonist -4.0, CHO parental Ca -19.6 and TAAR1 agonist 9.3.
For COCc1cc(N2CCN(C(=O)OC(C)(C)C)C[C@@H]2C)ccc1Br the results were TAAR1 antagonist 39.0 and TAAR1 agonist 1.6.
Screening COc1cccc(-c2nc(CS(=O)(=O)CC(=O)Nc3ccc(C(C)=O)cc3)c(C)o2)c1 returned OX1R antag-1 -8.6, OX1R antag-2 9.0, TAAR1 antagonist 0.5, CHO parental Ca -27.2 and TAAR1 agonist 0.1.
`COc1ccc(C)cc1NC(=O)c1ccccc1NS(=O)(=O)c1cccc2cccnc12` gave OX1R antag-1 15.3, OX1R antag-2 69.8*, TAAR1 antagonist -25.5, CHO parental Ca -11.8 and TAAR1 agonist 0.7.
